Peptide text beside a SMILES is read from it. * marks the point of attachment. Lauroyl = CCCCCCCCCCCC(=O)*
Key:
[1] = Plasma pharmacokinetics after intravenous; format: in vivo, Sprague Dawley rats; conditions: rat, 2.5 mg i.v., plasma sampled for 3 days
Summary of the method: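 Adult male Sprague Dawley rats (350-400 g) under isoflurane (5% induction, 1%-3% maintenance) got one internal jugular injection. Blood was taken by terminal cardiac puncture from 0 to 72 h (N = 3 per time) and plasma separated cold. Levels were measured in duplicate by LC-MS/MS after protein precipitation with analog internal standard (curve 1.0-500 ng/mL). Data were fitted with a three-compartment naïve-pooled model, extended least-squares, variance-weighted.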

[2] = Urinary excretion; format: in vivo, Sprague Dawley rats; conditions: rat, i.v., urine from bladder
[3] = cited from earlier work
[4] = 3 hours, or 1, 2, 3, and 7 days after injection; cited from earlier work

CCCCCCCCCCCC(=O)NCCCC[C@H](NC(=O)[C@@H](NC(=O)[C@@H](NC(=O)[C@H](C)NC(=O)[C@H](C)NC(=O)[C@H](CCCCN)NC(=O)[C@H](CCCCN)NC(=O)[C@H](CS)NC(=O)[C@H](CCCCN)NC(=O)[C@@H]1CCCN1C(=O)[C@H](CC(C)C)NC(=O)[C@@H](NC(=O)[C@H](Cc1c[nH]c2ccccc12)NC(=O)[C@H](CC(C)C)NC(=O)[C@@H](N)CCCCN)C(C)C)C(C)C)C(C)C)C(N)=O [collagen‐targeted PA] (H-KLWVLPKCKKAAVVK(Lauroyl)-NH2)
observed terminal half-life (not to be interpreted as elimination half-life) [1]: 42.6 h
presence of the target peptide in urine by LC-MS/MS [2]: did not show the presence of the target peptide
CAC for this fiber [3]: below 1 µM
critical aggregation concentration (CAC) ([3]; collagen-targeted PA with Alexa Fluor 546, nanofibers at neutral pH): < 300 nM
liver function profiles, coagulation panel, or chemistry panel [4]: no change

From PMC7580710 (Pharmacology Research & Perspectives, 2020)
